Assay results from different studies.
Protocols differ between the studies behind these lines.
CSF1R autoinhibited: Macrophage colony-stimulating factor 1 receptor, autoinhibited (CSF1R, Homo sapiens, UniProt P07333)
CSF1R: Macrophage colony-stimulating factor 1 receptor (CSF1R, Homo sapiens, UniProt P07333)

| Compound | target | observed | action | technique | concentration | measurement | result |
| --- | --- | --- | --- | --- | --- | --- | --- |
| C1=C/COCc2cc(ccc2OCCN2CCCC2)Nc2nccc(n2)-c2cccc(c2)COC/1 | CSF1R autoinhibited | binding | – | – | 0.1 µM | remaining binding | 53% |
| CC#CC(=O)N1CCC[C@H]1c1nc(-c2ccc(C(=O)Nc3ccccn3)cc2)c2c(N)nccn12 | CSF1R | enzyme activity | inhibitor | – | 1 µM | inhibition | 0% |
| COc1ccc2[nH]c3c4[nH]c5ccc(OC)cc5c4c4c(c3c2c1)C(=O)NC4=O | CSF1R | binding | – | competition with immobilised ligand | 1 µM | remaining binding | 58% |
| C=CC(=O)N1CCC([C@@H]2CCNc3c(C(N)=O)c(-c4ccc(Oc5ccccc5)cc4)nn32)CC1 | CSF1R autoinhibited | cell-free assay | – | – | 1 µM | inhibition | 0% |
| C#Cc1cnc(Nc2ccnc(CO)c2)nc1Nc1ccccc1S(C)(=O)=NC#N (centres unmarked) | CSF1R | cell-free assay | – | – | 1 µM | remaining signal | 53% |
| Cc1ccc(NC(=O)c2ccnc(C(F)(F)F)c2)cc1-c1cc(OCCO)nc(N2CCOCC2)c1 | CSF1R autoinhibited | binding | – | competition with immobilised ligand | 1 µM | remaining binding | 87% |
| CCCCC(=O)Nc1ccc(-c2ccc3ncn(CCC)c(=O)c3c2)cn1 | CSF1R | binding | – | competition with immobilised ligand | 0.5 µM | remaining binding | 88% |
| N#Cc1ccc(NC(=O)Nc2ccccc2)cc1 | CSF1R | cell-free assay | – | competition with immobilised ligand | 25 µM | remaining binding | 61% |
